Test results reported in paper PMC11022936 (Drug Metabolism and Disposition, 2023).
Values joined by “and” are separate entries in the source; they are usually repeats but may differ in a detail not shown here. Identical values can stand only once. Like-named read-outs stand apart in the source and are kept apart here.

Tests used:
[1] = Fraction unbound in plasma, equilibrium dialysis; type: in vitro ADME; conditions: rat plasma, 10 µmol/L, 37°C, 16 h, mean ± S.D., n = 3
Procedure, shortened: (§1)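 Equilibrium dialysis used frozen pooled plasma (n>3 donors, K2-EDTA): human (mixed sex), rat (male Han Wistar), dog (male beagle). Plasma spiked with test compound at 0.1, 1.0 or 10 was dialysed against phosphate buffer pH 7.4 for 16 h at 37°C, in triplicate. Calibration standards were made in spiked plasma. fu = buffer concentration / plasma concentration. Recovery = total compound found after dialysis / total added.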

[2] = Human MAD study, plasma AUC0-24h pools, metabolite concentrations; type: in vivo; conditions: human AUC0-24h plasma pool
Procedure, shortened: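 Plasma came from healthy male volunteers given unlabelled test compound once daily in a phase I multiple-ascending-dose study. Groups: 5 mg (day 10, n = 8), 10 mg (day 14, n = 8), 15 mg (day 10, n = 7). Samples were pooled time-proportionally across participants into one AUC0-24h pool per dose, protein-precipitated and run by LC-HRMS. DRE = summed concentrations of parent plus quantified metabolites.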

[3] = dogs; ref Inghardt et al., 2022; cited from earlier work
[4] = type: in vivo, rat; conditions: for Total % of dose (total radioactivity in sample), feces / Total % of dose (total radioactivity in sample), urine / percentage of dose in feces / percentage of dose in urine: 0-48 h pool; for percentage of dose in feces / percentage of dose in urine: single oral 40 mg/kg; for concentration at 1 h / concentration at 3 h / concentration at 8 h: Han Wistar, rat, plasma, po; for administered dose recovered in feces (mean) / urinary excretion of administered dose (mean): intact male and female rats
[5] = ref Inghardt et al., 2022; cited from earlier work
[6] = Mouse 28-day repeat dose, plasma metabolite profiling; type: in vivo; conditions: mouse plasma AUC0-24h pool
[7] = Fraction unbound in plasma, equilibrium dialysis; type: in vitro ADME; conditions: human plasma, 1 µmol/L, 37°C, 16 h, mean ± S.D., n = 3
Procedure, shortened: as §1

[8] = Rat 3-month repeated-dose GLP toxicity study; conditions: both, SD, in vivo, po, 125 mg/kg/day
[9] = Dog 3-month repeated-dose GLP toxicity study; conditions: both, in vivo, po, 100 mg/kg/day
[10] = rats; ref Inghardt et al., 2022; cited from earlier work
[11] = tested on: MPO; conditions: read-out: potency toward MPO (IC50); in vitro; ref Inghardt et al., 2022; cited from earlier work
[12] = Fraction unbound in plasma, equilibrium dialysis; type: in vitro ADME; conditions: dog plasma, 10 µmol/L, 37°C, 16 h, mean ± S.D., n = 3
Procedure, shortened: as §1

[13] = human; ref Tong et al., 2010; cited from earlier work
[14] = BDC male rats, oral, 0-24 h pool
[15] = female intact rats, oral 40 mg/kg
[16] = female intact rats, oral 40 mg/kg, 40 mg/kg
[17] = male intact rats, oral 40 mg/kg, 40 mg/kg
[18] = male intact rats, oral 40 mg/kg, listed as [^14C]AZD4831, 40 mg/kg

C[C@@H](N)c1cc(Cl)ccc1Cn1c(=S)[nH]c(=O)c2[nH]ccc21 [AZD4831, (R)-1-(2-(1-aminoethyl)-4-chlorobenzyl)-2-thioxo-2,3-dihydro-1H-pyrrolo[3,2-d]pyrimidin-4(5H)-one]
percentage free drug in plasma [1]: 22.0 ± 0.49%
plasma concentration ([2]; 5 mg once daily): 0.028 µM
plasma concentration ([2]; 10 mg once daily): 0.053 µM
plasma concentration ([2]; 15 mg once daily): 0.086 µM
bioavailability [3]: good bioavailability
clearance [3]: moderate clearance
dose fraction excreted in bile within 0-24 hours ([4]; BDC female rats, oral 40 mg/kg): 10%
percent of administered dose in bile ([4]; BDC female rats, oral, 0-24 h pool): 0.2%
dose fraction excreted in bile within 0-24 hours ([4]; BDC male rats, oral 40 mg/kg): 21%
percent of administered dose in bile [4, 14]: < 0.1%
percent of dose in feces [4, 14]: 20%
percent of dose in urine [4, 14]: 26%
Sum % of dose (integrated radioactive peaks), feces [4, 15]: 35.5 % of dose
Sum % of dose (integrated radioactive peaks), urine [4, 15]: 31.3 % of dose
Total % of dose (total radioactivity in sample), feces [4, 16]: 43 % of dose
Total % of dose (total radioactivity in sample), urine [4, 16]: 34 % of dose
Total % of dose (total radioactivity in sample), urine ([4]; female intact rats, oral 40 mg/kg, listed as [^14C]AZD4831, 40 mg/kg): 34.4 % of dose
percentage of dose in feces ([4]; female intact rats, 40 mg/kg): 31 % of dose and 30.7 % of dose
percentage of dose in urine ([4]; female intact rats, 40 mg/kg): 30 % of dose and 30.3 % of dose
Sum µmol equiv/L (integrated radioactive peaks) in plasma ([4]; female rats, 1 h): 10.4 µmol equiv/L
Total µmol equiv/L (total radioactivity) in plasma ([4]; female rats, 1 h, oral): 12.5 µmol equiv/L
% of total radioactivity in plasma ([4]; female rats, 1 h, oral 40 mg/kg): 72.8 % of total
Sum µmol equiv/L (integrated radioactive peaks) in plasma ([4]; female rats, 3 h): 13.8 µmol equiv/L
Total µmol equiv/L (total radioactivity) in plasma ([4]; female rats, 3 h, oral): 15.9 µmol equiv/L
% of total radioactivity in plasma ([4]; female rats, 3 h, oral 40 mg/kg): 77.5 % of total
Sum µmol equiv/L (integrated radioactive peaks) in plasma ([4]; female rats, 8 h): 11.7 µmol equiv/L
Total µmol equiv/L (total radioactivity) in plasma ([4]; female rats, 8 h, oral): 13.4 µmol equiv/L
% of total radioactivity in plasma ([4]; female rats, 8 h, oral 40 mg/kg): 82.1 % of total
concentration at 1 h ([4]; female, 40 mg/kg): 9.1 µM
concentration at 3 h ([4]; female, 40 mg/kg): 12.3 µM
concentration at 8 h ([4]; female, 40 mg/kg): 11 µM
administered dose recovered in feces (mean) ([4]; intravenous): 46.9%
urinary excretion of administered dose (mean) ([4]; intravenous): 37.7%
administered dose recovered in feces (mean) ([4]; oral): 51.9%
urinary excretion of administered dose (mean) ([4]; oral): 32.0%
Sum % of dose (integrated radioactive peaks), feces ([4]; male intact rats, oral 40 mg/kg): 45.9 % of dose
Total % of dose (total radioactivity in sample), feces [4, 17]: 59 % of dose
Total % of dose (total radioactivity in sample), urine [4, 17]: 28 % of dose
Total % of dose (total radioactivity in sample), feces [4, 18]: 58.7 % of dose
Total % of dose (total radioactivity in sample), urine [4, 18]: 28.2 % of dose
percentage of dose in feces ([4]; male intact rats, 40 mg/kg): 40 % of dose and 39.6 % of dose
percentage of dose in urine ([4]; male intact rats, 40 mg/kg): 20 % of dose and 20.3 % of dose
Sum µmol equiv/L (integrated radioactive peaks) in plasma ([4]; male rats, 1 h): 20.3 µmol equiv/L
Total µmol equiv/L (total radioactivity) in plasma ([4]; male rats, 1 h, oral): 23.4 µmol equiv/L
% of total radioactivity in plasma ([4]; male rats, 1 h, oral 40 mg/kg): 78.2 % of total
Sum µmol equiv/L (integrated radioactive peaks) in plasma ([4]; male rats, 3 h): 13.6 µmol equiv/L
Total µmol equiv/L (total radioactivity) in plasma ([4]; male rats, 3 h, oral): 17.1 µmol equiv/L
% of total radioactivity in plasma ([4]; male rats, 3 h, oral 40 mg/kg): 66.8 % of total
Sum µmol equiv/L (integrated radioactive peaks) in plasma ([4]; male rats, 8 h): 13.7 µmol equiv/L
Total µmol equiv/L (total radioactivity) in plasma ([4]; male rats, 8 h, oral): 16.9 µmol equiv/L
% of total radioactivity in plasma ([4]; male rats, 8 h, oral 40 mg/kg): 70.9 % of total
concentration at 1 h ([4]; male, 40 mg/kg): 18.3 µM
concentration at 3 h ([4]; male, 40 mg/kg): 11.4 µM
concentration at 8 h ([4]; male, 40 mg/kg): 12 µM
radioactivity recovered in bile (mean) ([4]; orally dosed BDC female rats): 10.4%
radioactivity recovered in feces (mean) ([4]; orally dosed BDC female rats): 23.2%
radioactivity recovered in urine (mean) ([4]; orally dosed BDC female rats): 54.7%
radioactivity recovered in bile (mean) ([4]; orally dosed BDC male rats): 21.4%
radioactivity recovered in feces (mean) ([4]; orally dosed BDC male rats): 27.5%
radioactivity recovered in urine (mean) ([4]; orally dosed BDC male rats): 37.3%
share of radioactivity (integrated radiochromatographic peaks) in plasma ([4]; rats, oral 40 mg/kg, all time points (1, 3, 8 h)): > 67%
permeability [5]: high permeability
Drug-Related Exposure (%) ([6]; day 28, Female (125 mg/kg)): 76%
Drug-Related Exposure (%) ([6]; day 28, Female (250 mg/kg)): 74%
Drug-Related Exposure (%) ([6]; day 28, Female (500 mg/kg)): 57%
Drug-Related Exposure (%) ([6]; day 28, Male (125 mg/kg)): 78%
percentage free drug in plasma [7]: 36.1 ± 1.0%
NOAEL at 3 month [8]: 125 mg/kg/day
NOAEL at 3 month [9]: 100 mg/kg/day
bioavailability [10]: good bioavailability
clearance [10]: moderate clearance
IC50 [11]: 1.5 nM
percentage free drug in plasma [12]: 31.9 ± 0.50%

c1cc2c3c(c1)[C@H]1CCC[C@H]1CN3CCNC2 [vabicaserin]
exposure of the carbamoyl glucuronide metabolite relative to parent [13]: 60 fold
